This is a sample that favours compounds with a hit; in the whole collection about 2.2% have one here.
E-selectin induc = induces E-selectin expression in human endothelial cells | P16581 | HUVEC E-selectin immunofluorescence imaging; normalized: neutral wells 0, TNF-alpha wells 100 | activation, % at 7.58 µM | 260,000 compounds, 0.37% hits;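 active = mean E-selectin-positive cell signal at least 10% of the positive control, reached in at least 60% of replicates, without over 20% cell loss; inconclusive = no rule given, readout overlaps actives, possibly toxicity-flagged; inactive = the rest, including those meeting only one limit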
Target sequence (P16581 whole entry, looked up): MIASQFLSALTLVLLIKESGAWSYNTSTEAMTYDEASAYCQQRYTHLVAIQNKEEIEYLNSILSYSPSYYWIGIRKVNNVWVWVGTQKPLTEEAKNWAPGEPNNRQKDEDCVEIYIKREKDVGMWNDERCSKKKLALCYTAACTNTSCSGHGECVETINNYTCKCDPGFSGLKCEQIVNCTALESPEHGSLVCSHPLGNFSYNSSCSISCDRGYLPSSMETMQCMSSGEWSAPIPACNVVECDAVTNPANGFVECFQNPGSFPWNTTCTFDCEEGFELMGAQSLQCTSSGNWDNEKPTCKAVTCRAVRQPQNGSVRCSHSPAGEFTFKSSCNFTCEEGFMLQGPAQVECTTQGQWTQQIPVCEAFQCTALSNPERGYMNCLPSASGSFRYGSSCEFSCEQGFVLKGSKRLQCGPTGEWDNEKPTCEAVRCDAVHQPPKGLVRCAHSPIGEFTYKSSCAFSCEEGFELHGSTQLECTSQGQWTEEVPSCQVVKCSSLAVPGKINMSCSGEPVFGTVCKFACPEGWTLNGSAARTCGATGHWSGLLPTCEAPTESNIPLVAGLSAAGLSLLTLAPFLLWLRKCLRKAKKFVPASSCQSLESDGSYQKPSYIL
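Test system – human umbilical vein endothelial cells (HUVEC), E-selectin induction · Input – 3,000 HUVEC seeded per well · Buffer or medium – EGM-2, gelatin · Compound dosing – single-point compound dose · Detection – immunofluorescence imaging · Measure – percent E-selectin-positive cells · Controls – TNF-alpha high, DMSO low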
C2C12 statin = suppression of simvastatin myotoxicity; rescue of ATP level, % at 7.49 µM; AID 602340; 330,000 compounds, 0.78% hits; C2C12 myotubes + simvastatin, ATP luminescence, 48 h; scaled: DMSO 0, geranylgeraniol control 100;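 active = mean ATP rescue above about 67%, or every replicate alone reaching that limit, limit read from the data, passing the limit was not always enough; inconclusive = no clear call, values can overlap the other calls; inactive = mean under the limit and some replicate under it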;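 note: myotubes were challenged with 10 µM simvastatin during compound exposure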
DENV2 CPE = DENV2-induced cell death inhibition | DENV2-infected cells, cytopathic effect rescue, plate reader | CPE inhibition, % at 9.99 µM | 350,000 compounds, 1.7% hits | AID 651640; in the data active = CPE inhibition above about 20%, passing the limit was not always enough; inconclusive = no clear call, values can overlap the other calls; tested in BHK-21 cells;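 note: 0% = median of neutral control wells and 100% = median of positive control wells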
An asterisk follows results filed as active; ? = inconclusive; / = no result shown.

SMILES	E-selectin induc	C2C12 statin	DENV2 CPE
CCOc1ccc(-c2nc(CSCC(=O)NCc3ccco3)c(C)o2)cc1	/	110.9*	/
CCC(=O)Nc1ccc2c(c1)OC[C@@H](C)N(CC1CCOCC1)C[C@H](C)[C@H](OC)CN(C)C2=O	0.1	-6.8	-4.3
O=C(Cc1ccccc1)N1C[C@@H]2[C@H](c3ccccc31)[C@@H](CO)N2C(=O)Cc1ccccc1	-0.3	21.5	-1.9
C[C@H](CO)N1C[C@H](C)[C@H](CN(C)CC2CCCCC2)OCCCC[C@H](C)Oc2ccc(NC(=O)Nc3ccc4c(c3)OCO4)cc2C1=O	0.1	-51.3	-18.3
Cc1noc(C)c1NC(=O)N[C@H]1CC[C@H](CCNC(=O)C2CCCCC2)O[C@@H]1CO	0.1	1.5	5.7
COc1ccc(S(=O)(=O)N[C@@H]2CC[C@@H](CC(=O)NCc3ccccc3F)O[C@H]2CO)cc1	-0.6	3.5	2.2
COC(=O)C[C@@H]1C[C@@H]2c3cc(NC(=O)Nc4ccccc4F)ccc3O[C@@H]2[C@@H](CO)O1	0.5	-36.2	-6.1
Brc1ccc(CSc2ncnc3nc[nH]c23)cc1	0.2	-0.1	-1.5
CCc1ccc(CN2CC(C(=O)O)CC2=O)cc1 (centres undefined)	/	9.9	-3.5
C[C@H](NC(=O)C[C@@H]1CC[C@@H]2[C@H](COC[C@H](O)CN2C(=O)Nc2ccccc2)O1)c1ccccc1	0.1	-2.3	34.1*
CCOC(=O)N1CCC(NC(=O)c2ccccc2C(=O)O)CC1	0.0	-6.1	3.5
O=C(C[C@@H]1C=C[C@@H](NS(=O)(=O)c2ccc(F)cc2)[C@H](CO)O1)NCCN1CCCCC1	-1.5	-6.0	5.4
CCCC#Cc1cnc2c(c1)C(=O)N([C@H](C)CO)C[C@H](C)[C@H](CN(C)C(=O)Nc1cccc(F)c1)O2	0.4	2.8	0.5
Cc1ccc2nc(-c3ccccc3Cl)cc(C(=O)Nc3cc(C)on3)c2c1	/	109.5*	/
O=C(Nc1cc(F)ccc1F)N[C@@H]1CC[C@H](CCNC(=O)c2cnccn2)O[C@@H]1CO	0.1	-10.3	34.4*
COc1ccc(NC(=O)N(C)C[C@H]2Oc3ncc(C#C[C@@H](C)O)cc3C(=O)N([C@H](C)CO)C[C@@H]2C)cc1	-0.2	15.9	10.7
CC(C)NC(=O)N(C)C[C@@H]1Oc2cc(C#C[C@@H](C)O)ccc2S(=O)(=O)N([C@H](C)CO)C[C@@H]1C	0.9	8.4	-2.6
N#C[C@H]1[C@H](c2ccccc2)[C@H](CO)N1C(=O)c1ccc2c(c1)OCO2	-0.1	-5.7	-2.3
C[C@H](CO)N1C[C@H](C)[C@H](CN(C)S(=O)(=O)c2ccc(F)cc2)Oc2ncc(-c3ccncc3)cc2C1=O	0.8	20.5	-2.4
O=C(c1ccc(F)cc1)N1CC(=O)N2[C@H](CO)[C@@H](c3ccc(C#CC4CCCC4)cc3)[C@@H]2C1	-0.7	/	?
Cc1ccc([C@@H]2[C@@H]3C(=O)N(c4ccccc4)C(=O)[C@@H]3[C@]3(C)C(=O)N(CC4CC4)CC(=O)N23)o1	0.1	10.1	50.4*
C[C@@H]1CN([C@@H](C)CO)C(=O)c2cc(NS(C)(=O)=O)ccc2O[C@H]1CN(C)C(=O)Nc1ccc2c(c1)OCO2	-2.6	8.3	-3.9
C[C@@H]1CN([C@H](C)CO)C(=O)c2cc(NC(=O)C3CCCCC3)ccc2O[C@H]1CN(C)Cc1ccncc1	-5.3	11.9	-14.1
Cc1ccc(S(=O)(=O)N(C)C[C@@H]2Oc3ccc(NS(=O)(=O)c4c(C)noc4C)cc3C(=O)N([C@H](C)CO)C[C@H]2C)cc1	-0.3	-16.1	-5.2
O=C(c1ccccc1)c1ccc(Cn2cc(CCCO)nn2)cc1	-0.2	149.9*	-6.0
C[C@H]1CN([C@@H](C)CO)C(=O)c2cccc(NC(=O)c3ccc(-c4nccs4)cc3)c2O[C@@H]1CN(C)CC1CCCCC1	0.1	?	-3.9
CCCC(=O)Nc1ccc2c(c1)OC[C@@H](C)N(C(=O)CC)C[C@@H](C)[C@H](OC)CN(C)C2=O	-0.2	13.7	16.4
Cc1ccc(C(C(=O)NCc2ccco2)N(C(=O)Cn2nnc3ccccc32)c2ccccc2)o1 (centres undefined)	/	11.9	/
O=C(NC1CCCC1)[C@@H]1[C@@H](CO)[C@@H]2Cn3c(ccc(-c4ccncc4)c3=O)[C@@H]2N1CCc1ccccc1	0.0	-14.5	2.0
Cn1nc(C(=O)NNC(=O)c2ccccc2Br)c2ccccc2c1=O	237.1*	4.7	6.2
